{"source": "ChEMBL document CHEMBL3091449", "about": "“Synthesis and antimicrobial profile of N-substituted imidazolium oximes and their monoquaternary salts against multidrug resistant bacteria” (2013)", "key": {"Pseudomonas aeruginosa [1]": {"tested_on": "Pseudomonas aeruginosa", "experiment": "Antibacterial activity against GIM-1 expressing Pseudomonas aeruginosa isolate 197 after 18 to 24 hrs by two-fold broth microdilution assay", "type": "functional", "in_short": "(§1)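 CLSI two-fold broth microdilution was used. Compounds were dissolved in DMSO, brought to 10 mg/mL in medium, then serially diluted in Mueller Hinton broth over 400–0.09 µg/mL. Overnight MHB cultures were diluted to 10^6 CFU/mL, and 10 µL was added per well. Plates were incubated 18–24 h at 37 °C, then 0.2 mg/mL INT was added for 30 min at 37 °C. MIC was the lowest concentration with no visible growth or pink colour, triplicate.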"}, "Acinetobacter baumannii": {"tested_on": "Acinetobacter baumannii", "experiment": "Antibacterial activity against SIM-1 expressing Acinetobacter baumannii isolate 170 after 18 to 24 hrs by two-fold broth microdilution assay", "type": "functional", "in_short": "(§2)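 CLSI two-fold broth microdilution. Compounds dissolved in DMSO, 10 mg/mL stock, serially diluted to 400–0.09 µg/mL in Mueller Hinton broth. Wells inoculated with 10^6 CFU/mL bacteria and incubated 18–24 h at 37 °C. 0.2 mg/mL INT added for 30 min. MIC taken as the lowest concentration with no visible growth or pink colour. Triplicate.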"}, "Escherichia coli [2]": {"tested_on": "Escherichia coli", "experiment": "Antibacterial activity against […] expressing Escherichia coli isolate 235 after 18 to 24 hrs by two-fold broth microdilution assay", "type": "functional", "in_short": "as §2"}, "Escherichia coli [3]": {"tested_on": "Escherichia coli", "experiment": "Antibacterial activity against TEM-1/SHV-12 expressing Escherichia coli isolate 237 after 18 to 24 hrs by two-fold broth microdilution assay", "type": "functional", "in_short": "as §2"}, "Escherichia coli [4]": {"tested_on": "Escherichia coli", "experiment": "Antibacterial activity against […] expressing Escherichia coli isolate 4024 after 18 to 24 hrs by two-fold broth microdilution assay", "type": "functional", "in_short": "as §2"}, "Aeromonas caviae [5]": {"tested_on": "Aeromonas caviae", "experiment": "Antibacterial activity against TEM-1/CTX-M-15 expressing Aeromonas caviae isolate 260 after 18 to 24 hrs by two-fold broth microdilution assay", "type": "functional", "in_short": "as §1"}, "Aeromonas caviae [6]": {"tested_on": "Aeromonas caviae", "experiment": "Antibacterial activity against […] expressing Aeromonas caviae isolate 258 after 18 to 24 hrs by two-fold broth microdilution assay", "type": "functional", "in_short": "as §1"}, "Aeromonas hydrophila [7]": {"tested_on": "Aeromonas hydrophila", "experiment": "Antibacterial activity against TEM-1/SHV-12 expressing Aeromonas hydrophila isolate 268 after 18 to 24 hrs by two-fold broth microdilution assay", "type": "functional", "in_short": "as §1"}, "Kluyvera intermedia": {"tested_on": "Kluyvera intermedia", "experiment": "Antibacterial activity against TEM-1/SHV-12/[…] expressing Enterobacter intermedius isolate 243 after 18 to 24 hrs by two-fold broth microdilution assay", "type": "functional", "in_short": "as §1"}, "Enterobacter cloacae [8]": {"tested_on": "Enterobacter cloacae", "experiment": "Antibacterial activity against CTX-15 expressing Enterobacter cloacae isolate 51 after 18 to 24 hrs by two-fold broth microdilution assay", "type": "functional"}, "Enterobacter cloacae [9]": {"tested_on": "Enterobacter cloacae", "experiment": "Antibacterial activity against TEM-1/CTX-M-15 expressing Enterobacter cloacae isolate 62 after 18 to 24 hrs by two-fold broth microdilution assay", "type": "functional"}, "Enterobacter cloacae [10]": {"tested_on": "Enterobacter cloacae", "experiment": "Antibacterial activity against TEM-1/SHV-12 expressing Enterobacter cloacae isolate 306 after 18 to 24 hrs by two-fold broth microdilution assay", "type": "functional"}, "Klebsiella pneumoniae [11]": {"tested_on": "Klebsiella pneumoniae", "experiment": "Antibacterial activity against TEM-1/SHV-12 expressing Klebsiella pneumoniae isolate 303 after 18 to 24 hrs by two-fold broth microdilution assay", "type": "functional", "in_short": "as §1"}, "[12]": {"tested_on": "Stenotrophomonas maltophilia", "experiment": "Antibacterial activity against […] expressing Stenotrophomonas maltophilia isolate 125 after 18 to 24 hrs by two-fold broth microdilution assay", "type": "functional", "in_short": "as §1"}, "Aeromonas hydrophila [13]": {"tested_on": "Aeromonas hydrophila", "experiment": "Antibacterial activity against Aeromonas hydrophila FNSST 014 after 18 to 24 hrs by two-fold broth microdilution assay", "type": "functional", "in_short": "as §1"}, "Pseudomonas aeruginosa [14]": {"tested_on": "Pseudomonas aeruginosa", "experiment": "Antibacterial activity against Pseudomonas aeruginosa FNSST 982 after 18 to 24 hrs by two-fold broth microdilution assay", "type": "functional", "in_short": "as §1"}, "Klebsiella pneumoniae [15]": {"tested_on": "Klebsiella pneumoniae", "experiment": "Antibacterial activity against Klebsiella pneumoniae FNSST 011 after 18 to 24 hrs by two-fold broth microdilution assay", "type": "functional", "in_short": "as §1"}, "Escherichia coli [16]": {"tested_on": "Escherichia coli", "experiment": "Antibacterial activity against Escherichia coli FNSST 982 after 18 to 24 hrs by two-fold broth microdilution assay", "type": "functional", "in_short": "as §1"}, "Clostridium perfringens [17]": {"tested_on": "Clostridium perfringens", "experiment": "Antibacterial activity against Clostridium perfringens FNSST 4999 after 18 to 24 hrs by two-fold broth microdilution assay", "type": "functional", "in_short": "as §2"}, "Staphylococcus aureus [18]": {"tested_on": "Staphylococcus aureus", "experiment": "Antibacterial activity against Staphylococcus aureus ATCC 25923 after 18 to 24 hrs by two-fold broth microdilution assay", "type": "functional", "in_short": "as §1"}, "Enterococcus faecalis [19]": {"tested_on": "Enterococcus faecalis", "experiment": "Antibacterial activity against Enterococcus faecalis ATCC 29212 after 18 to 24 hrs by two-fold broth microdilution assay", "type": "functional", "in_short": "as §1"}, "Bacillus cereus [20]": {"tested_on": "Bacillus cereus", "experiment": "Antibacterial activity against Bacillus cereus ATCC 11778 after 18 to 24 hrs by two-fold broth microdilution assay", "type": "functional", "in_short": "as §1"}, "Aeromonas hydrophila [21]": {"tested_on": "Aeromonas hydrophila", "experiment": "Antibacterial activity against Aeromonas hydrophila FNSST 014 assessed as diameter of zone of inhibition at 15 ug/disc after 24 hrs by disc diffusion method", "type": "functional, organism-based", "in_short": "(§3)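 Gentamicin 15 µg disc run as positive control in CLSI disc diffusion. Lawn of 100 µL of 10^6 cfu/mL bacteria on Mueller Hinton agar, incubated 24 h at 37 °C. Zone diameter measured in mm including the 6 mm disc, triplicate, mean ± SE.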"}, "Pseudomonas aeruginosa [22]": {"tested_on": "Pseudomonas aeruginosa", "experiment": "Antibacterial activity against Pseudomonas aeruginosa FNSST 982 assessed as diameter of zone of inhibition at 15 ug/disc after 24 hrs by disc diffusion method", "type": "functional, organism-based", "in_short": "as §3"}, "Klebsiella pneumoniae [23]": {"tested_on": "Klebsiella pneumoniae", "experiment": "Antibacterial activity against Klebsiella pneumoniae FNSST 011 assessed as diameter of zone of inhibition at 15 ug/disc after 24 hrs by disc diffusion method", "type": "functional, organism-based", "in_short": "as §3"}, "Escherichia coli [24]": {"tested_on": "Escherichia coli", "experiment": "Antibacterial activity against Escherichia coli FNSST 982 assessed as diameter of zone of inhibition at 15 ug/disc after 24 hrs by disc diffusion method", "type": "functional, organism-based", "in_short": "as §3"}, "Clostridium perfringens [25]": {"tested_on": "Clostridium perfringens", "experiment": "Antibacterial activity against Clostridium perfringens FNSST 4999 assessed as diameter of zone of inhibition at 15 ug/disc after 24 hrs by disc diffusion method", "type": "functional, organism-based", "in_short": "as §3"}, "Staphylococcus aureus [26]": {"tested_on": "Staphylococcus aureus", "experiment": "Antibacterial activity against Staphylococcus aureus ATCC 25923 assessed as diameter of zone of inhibition at 15 ug/disc after 24 hrs by disc diffusion method", "type": "functional, organism-based", "in_short": "as §3"}, "Enterococcus faecalis [27]": {"tested_on": "Enterococcus faecalis", "experiment": "Antibacterial activity against Enterococcus faecalis ATCC 29212 assessed as diameter of zone of inhibition at 15 ug/disc after 24 hrs by disc diffusion method", "type": "functional, organism-based", "in_short": "as §3"}, "Bacillus cereus [28]": {"tested_on": "Bacillus cereus", "experiment": "Antibacterial activity against Bacillus cereus ATCC 11778 assessed as diameter of zone of inhibition at 15 ug/disc after 24 hrs by disc diffusion method", "type": "functional, organism-based", "in_short": "as §3"}}, "data": [{"sequence": "GENTAMICIN", "values": [{"measurement": "MIC", "setting": "Pseudomonas aeruginosa [1]", "value": "> 8", "unit": "mg/L"}, {"measurement": "MIC", "setting": "Acinetobacter baumannii", "value": 16, "unit": "mg/L"}, {"measurement": "MIC", "setting": "Escherichia coli [2]", "value": 16, "unit": "mg/L"}, {"measurement": "MIC", "setting": "Escherichia coli [3]", "value": 8, "unit": "mg/L"}, {"measurement": "MIC", "setting": "Escherichia coli [4]", "value": 64, "unit": "mg/L"}, {"measurement": "MIC", "setting": "Aeromonas caviae [5]", "value": 32, "unit": "mg/L"}, {"measurement": "MIC", "setting": "Aeromonas caviae [6]", "value": 12.8, "unit": "mg/L"}, {"measurement": "MIC", "setting": "Aeromonas hydrophila [7]", "value": 4, "unit": "mg/L"}, {"measurement": "MIC", "setting": "Kluyvera intermedia", "value": 2, "unit": "mg/L"}, {"measurement": "MIC", "setting": "Enterobacter cloacae [8]", "value": 128, "unit": "mg/L"}, {"measurement": "MIC", "setting": "Enterobacter cloacae [9]", "value": 4, "unit": "mg/L"}, {"measurement": "MIC", "setting": "Enterobacter cloacae [10]", "value": 256, "unit": "mg/L"}, {"measurement": "MIC", "setting": "Klebsiella pneumoniae [11]", "value": 32, "unit": "mg/L"}, {"measurement": "MIC", "setting": "[12]", "value": 2, "unit": "mg/L"}, {"measurement": "MIC", "setting": "Aeromonas hydrophila [13]", "value": 8, "unit": "mg/L"}, {"measurement": "MIC", "setting": "Pseudomonas aeruginosa [14]", "value": 64, "unit": "mg/L"}, {"measurement": "MIC", "setting": "Klebsiella pneumoniae [15]", "value": 8, "unit": "mg/L"}, {"measurement": "MIC", "setting": "Escherichia coli [16]", "value": 32, "unit": "mg/L"}, {"measurement": "MIC", "setting": "Clostridium perfringens [17]", "value": 0.5, "unit": "mg/L"}, {"measurement": "MIC", "setting": "Staphylococcus aureus [18]", "value": 1, "unit": "mg/L"}, {"measurement": "MIC", "setting": "Enterococcus faecalis [19]", "value": 4, "unit": "mg/L"}, {"measurement": "MIC", "setting": "Bacillus cereus [20]", "value": 4, "unit": "mg/L"}, {"measurement": "inhibition zone (IZ)", "setting": "Aeromonas hydrophila [21]", "value": 12.6, "unit": "mm"}, {"measurement": "inhibition zone (IZ)", "setting": "Pseudomonas aeruginosa [22]", "value": 9.2, "unit": "mm"}, {"measurement": "inhibition zone (IZ)", "setting": "Klebsiella pneumoniae [23]", "value": 18.2, "unit": "mm"}, {"measurement": "inhibition zone (IZ)", "setting": "Escherichia coli [24]", "value": 11.5, "unit": "mm"}, {"measurement": "inhibition zone (IZ)", "setting": "Clostridium perfringens [25]", "value": 21.7, "unit": "mm"}, {"measurement": "inhibition zone (IZ)", "setting": "Staphylococcus aureus [26]", "value": 23.9, "unit": "mm"}, {"measurement": "inhibition zone (IZ)", "setting": "Enterococcus faecalis [27]", "value": 14.6, "unit": "mm"}, {"measurement": "inhibition zone (IZ)", "setting": "Bacillus cereus [28]", "value": 18.2, "unit": "mm"}]}]}
